# TAAR1 antagonist – antagonists of human TAAR1; 1.5% of 360,000 active; CHO RD-HGA16 TAAR1, Fluo-8 calcium fluorescence, antagonist; inhibition, % at 3 µM;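 active = inhibition above a per-plate cutoff, the mean inhibition of test compounds on that plate plus 3 SD, cut at about 49% in these data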;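 note: 0% = DMSO plus EC80 beta-PEA response and 100% = DMSO alone without agonist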
#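 Test system – hTAAR1-expressing CHO RD-HGA16 cells, Gα16-coupled · Also added – β-PEA at EC80 concentration, post-compound challenge · Compound – 3 µM, single point · Incubation – dye loading 75 min at 37 °C, then 30 min room temperature · Measured by – Fluo-8 intracellular calcium dye fluorescence, real-time kinetic reads · Benchmarks – vehicle and agonist controls · Replicates – singlicate, one well per test compound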
# CHO parental Ca – counter-screen: ATP calcium response change in parental CHO cells; parental CHO-K1, ATP-induced calcium, Fluo-8 fluorescence; inhibition, % at 5.6 µM; 0.63% of 330,000 active; AID 463079;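 active = inhibition above that plate's mean sample inhibition plus 3 SD, cut at about 26% in these data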;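 note: 0% = ATP-challenged DMSO wells and 100% = DMSO wells without ATP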
#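 Test system: parental CHO cells; detection: calcium-sensitive Fluo-8 fluorescence; evaluation: percent inhibition of calcium signal; also added: ATP as calcium-mobilizing challenge; repeats: one well per compound; control set: ATP-challenged DMSO wells low, unchallenged DMSO wells high; compound: single nominal dose of 5.6 µM per compound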
# OX1R antag-1 – antagonists of human orexin 1 receptor; CHO/OX1R cells, Fluo-8 calcium fluorescence, orexin A; inhibition, % at 5 µM; O43613; AID 434989; 0.43% of 330,000 active;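 active = inhibition above its plate's threshold, mean inhibition of all tested compounds on the plate plus 3 SD, cut at about 37% in these data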;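 note: 0% = orexin A challenge wells and 100% = SB-334867-A antagonist wells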
# Target sequence (O43613 whole entry, looked up): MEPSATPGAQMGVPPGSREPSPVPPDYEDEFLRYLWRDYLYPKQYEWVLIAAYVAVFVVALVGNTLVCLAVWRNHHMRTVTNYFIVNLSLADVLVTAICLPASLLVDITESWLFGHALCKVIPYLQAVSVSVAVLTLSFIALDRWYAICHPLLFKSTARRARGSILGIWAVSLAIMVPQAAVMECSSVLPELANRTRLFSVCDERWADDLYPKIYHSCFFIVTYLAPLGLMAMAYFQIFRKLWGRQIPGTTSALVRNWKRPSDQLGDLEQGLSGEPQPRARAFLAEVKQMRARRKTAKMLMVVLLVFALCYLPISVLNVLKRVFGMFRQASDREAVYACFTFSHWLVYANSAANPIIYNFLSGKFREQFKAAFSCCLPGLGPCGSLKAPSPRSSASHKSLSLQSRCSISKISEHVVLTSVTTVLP
# GPR7 antag – human neuropeptides B/W receptor 1 antagonism; inhibition, % at 4.4 µM; AID 1861; P48145; GPR7-expressing cells, fluorescence antagonist assay; 1.1% of 290,000 active; in the data active = inhibition above about 16%, passing the limit was not always enough;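 note: cells stimulated with the agonist NPW; 0% = agonist with vehicle and 100% = vehicle without agonist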
# TAAR1 ag – human TAAR1 agonism | AID 624467 | 0.99% of 360,000 active | CHO RD-HGA16 TAAR1, Fluo-8 calcium fluorescence; vehicle wells 0%, saturating PEA agonist 100% | activation, % at 3 µM;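 active = activation above the mean activation of all test compounds in the run plus 3 SD, cut at about 38% in these data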
#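 System: CHO RD-HGA16 cells carrying human TAAR1 plus Gα16; Incubation: 17-24 h seeding, 75 min 37 °C dye, 30 min RT; Measured by: Fluo-8 fluorescence, 5 s baseline then 140 s kinetic read; Control set: DMSO and PEA EC100; Replication: single well for each compound.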
# OX1R antag-2 – blocks the human orexin 1 receptor; O43613; OX1R-expressing cells, FRET antagonist read-out; inhibition, % at 6.6 µM; 1.8% of 330,000 active; in the data active = inhibition mostly above about 38%, no sharp cut-off; inactive = mostly below about 40%;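 note: 0% = agonist challenge alone and 100% = reference antagonist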
# * hit, by the source's call; x = not tested or not shown. Hits are enriched below; roughly 4.6% of the tested compounds scored in any of these assays.
SMILES,TAAR1 antagonist,CHO parental Ca,OX1R antag-1,GPR7 antag,TAAR1 ag,OX1R antag-2
CCOC(=O)CC(NC(=O)Cn1nnc(-c2ccccc2F)n1)c1ccc(OC)cc1 (centres undefined),4,-5,-33,4,5,15
CCn1c(SCC(=O)c2[nH]c(C)c(C(C)=O)c2C)nnc1-c1cccs1,21,5,-12,-1,22,11
CC1(C)CCCC2(C)C1CCC1(C)OC(=O)CCC12 (centres undefined),-16,x,x,x,4,x
COc1ccc2nc(/C=N/NC(=O)[C@H](C)NC(=O)OC(C)(C)C)ccc2c1,x,-13,-11,-9,x,19
CC(=O)N1CC(C)Sc2ccc(S(=O)(=O)NCCc3ccc(C)cc3)cc21 (centres undefined),-15,-4,-18,0,10,47
CCN(CC)C(=O)Cn1nnc(-c2ccc(S(C)(=O)=O)cc2)n1,0,-3,4,-6,6,6
COc1ccc([N+](=O)[O-])cc1NC1CCN(C(=O)c2cccs2)CC1,-33,-12,-18,-10,2,16
CCCN(CCC)CCCNC(=O)C1CCN(S(=O)(=O)c2cccc3nsnc23)CC1,-17,-1,-2,-16,2,40*
CCc1ccccc1NC(=O)CNC(=O)c1cc(C2CC2)nc2c1cnn2C(C)C,10,-17,9,x,2,38*
O=C(/C=C/c1ccc(Cl)c([N+](=O)[O-])c1)Nc1ccc(NC(=O)c2ccco2)cc1,12,x,x,-10,5,x
C/C(=C\c1ccc(C)o1)C(=O)c1c(C)cc(C)[nH]c1=O,1,0,1,20*,5,5
O=C(CNc1ccc2ccccc2c1)N/N=C/c1ccc([N+](=O)[O-])o1,23,41*,24,-4,2,46*
CC(=O)Nc1ccc(-c2ccnc3c2CC(C(=O)Nc2ccccc2)O3)cc1 (centres undefined),-27,x,x,x,5,x
COc1ccccc1C1=CC(=O)C[C@H](c2ccc(Cl)cc2)C1,50*,-20,-13,x,15,-1
O=C(O)c1[nH]c2ccc(Cl)cc2c1CC(=O)N1CCN(c2ccccc2)CC1,-7,44*,12,-9,10,19
Cc1sc2nc3ccc(N4CCCCC4)nn3c(=O)c2c1C,-27,-23,-14,-5,4,76*
Cc1ccc(NC(=O)/C(=C\c2cccc([N+](=O)[O-])c2)NC(=O)c2cccs2)cc1,-8,-1,7,1,4,52*
CC(=O)c1ccc(N2CCN(S(=O)(=O)c3ccc(-c4cnc(C5CC5)o4)cc3)CC2)cc1,x,4,-6,0,x,3
O=C(C1CCCCC1)N1CCc2[nH]c3ccc(F)cc3c2C1,-12,-9,-8,-5,12,2
CCN(CC)c1ccc2c(Cl)c(Br)c(=O)oc2c1,x,81*,90*,41*,x,9
COc1ccc(-c2[nH]ncc2-c2ccc(Cl)cc2)c(O)c1,12,72*,20,-5,2,12
COc1cc(C(=S)N2CCOCC2)ccc1OC(=O)c1ccccc1[N+](=O)[O-],22,-9,9,-17,13,61*
COc1cccc(-n2nnnc2SCC(=O)NC2CCCCC2)c1,-5,-15,-18,14,-2,13
O=C(OCCOc1cccc(Cl)c1)c1cc(S(=O)(=O)N2CCCCC2)ccc1N1CCOCC1,24,38*,0,x,0,-14
N#C/C(=C(/O)CSc1ccccn1)c1nc2ccccc2s1,4,66*,71*,9,8,29
SMILES,TAAR1 antagonist,CHO parental Ca,OX1R antag-1,GPR7 antag,TAAR1 ag,OX1R antag-2
COc1ccnc(Oc2ccccc2)c1C(=O)N/C=N/OCc1ccccc1F,49*,-18,-26,6,22,12
COc1ccccc1OCC(=O)Nc1ccc(S(=O)(=O)N2CCCCCC2)cc1,28,-9,1,-10,6,-2
O=C(NCC[C@H]1CC[C@@H](NC(=O)C2CCC2)[C@@H](CO)O1)c1cc(Cl)cc(Cl)c1,-1,x,x,x,1,x
CCC(C)Sc1ccc(-c2nc3cnccn3c2NC2CCCCC2)cc1 (centres undefined),20,-30,-36,x,8,47
CC(C)(C)c1ccc(Cn2cnc(-c3ccc([N+](=O)[O-])cc3)c2)cc1,1,42*,-23,-3,-1,15
CN1/C(=C\C(=S)NC(=O)c2cccc(Br)c2)C(C)(C)c2ccccc21,1,-11,-20,-2,1,12
CC1(S(=O)(=O)O)CC(=O)c2ccccc2C1=O (centres undefined),3,-2,-2,-8,0,60*
COc1cccc(-c2cc3nc(-c4ccccc4)cc(N4CCN(C(=O)c5ccoc5)CC4)n3n2)c1,40,x,x,x,0,x
CCC(C)CCN1C(Nc2ccccc2)=NC[C@@H]1CC(C)C (some centres undefined),16,-18,-8,27,5,16
CCSc1ncc(C)cc1[N+](=O)[O-],-7,3,4,-6,4,9
O=C(Cn1sc2ccccc2c1=O)Nc1ccc(Br)cc1,24,x,x,x,39*,x
O=C(COc1ccc2c(c1)OCO2)Nc1ccccc1F,-1,-10,-3,-1,0,8
Nc1ncccc1OCc1ccc(Br)cc1,-2,-6,-20,-4,3,35
Cc1ccccc1N1CCN(C2CCCN(C(=O)c3cc(CC(C)C)nn3C)C2)CC1 (centres undefined),-13,-21,-40,-14,-1,10
Cc1cccc2c1-c1sc(C(=O)Nc3cccnc3)cc1CO2,19,-28,34,3,5,56*
O=C(Nc1cnn(Cc2ccc(F)cc2)c1)c1cc(-c2cccs2)on1,x,7,-12,-1,x,9
COc1ccc(-c2ncn(CCc3ccccc3OC)c2C(C)C)cc1,-1,x,x,x,15,x
COc1ccccc1-c1nc2ccc(Cl)cc2c(=O)n1O,-3,3,-16,3,0,-3
Cc1cc(=O)[nH]c(SCC(=O)NCCC2=CCCCC2)n1,3,-17,-25,-5,41*,13
CCCCCCNS(=O)(=O)c1ccc(OC)c(OC)c1,-2,-15,-21,3,11,12
CN(C)c1ccc(N=Nc2ccccc2C(=O)OCC(=O)N(C)c2ccccc2)cc1,62*,34*,1,-5,17,21
CCOc1ccc(N(Cc2cc3cc(OC)ccc3[nH]c2=O)S(C)(=O)=O)cc1,12,-15,-17,0,5,5
O=C1C(=O)c2cccnc2-c2ncccc21,4,x,x,x,22,x

# High-throughput results from PubChem BioAssay.
